Measured values gathered from unrelated publications.
Lines come from different studies, so protocols differ.
Cell line: A549
Effect on: cell growth or viability

| Structure (SMILES) | test | setting | measurement | result |
| --- | --- | --- | --- | --- |
| COc1ccc(NC(=O)NCc2cn(Cc3ccc(Cl)cc3)nn2)cc1 | CCK-8 | 50 µM, 72 h | viability | 80.9% |
| NCCC(=O)Nc1ccccc1/N=c1\cc(-c2ccc3c(c2)OCO3)oc2ccccc12 | CCK-8 | 1 µM | inhibition | 3.27% |
| CCCCn1cnc2ccc(-c3ccc(NC(=O)Nc4ccc(C)cc4)nc3)cc2c1=O | CCK-8 | 72 h | IC50 | > 10000 nM |
| O=C(Nc1ccc(-c2cn(Cc3ccc(Br)cc3)nn2)cc1)Nc1ccccc1Br | CCK-8 | 20 µM, 72 h | viability | 77.3% |
| COc1ccc2/c(=N/c3ccccc3NC(=O)[C@H](C)N)cc(-c3ccc4c(c3)OCCO4)oc2c1 | CCK-8 | 1 µM | inhibition | -2.21% |
| O=C(Nc1ccc(Cl)cc1)Nc1ccc(-c2cn(Cc3cccc(Cl)c3)nn2)cc1 | CCK-8 | 20 µM, 72 h | viability | 64.6% |
| COc1ccc(NC(=O)Nc2cccc(-c3cn(Cc4ccc(Br)cc4)nn3)c2)cc1 | CCK-8 | 20 µM, 72 h | viability | 152% |
| CCCCCC(=O)Nc1ccc(-c2ccc3ncn(CC4CC4)c(=O)c3c2)cn1 | CCK-8 | 72 h | IC50 | 250 nM |
| CCCCCCCCCCCCCCCCCCOc1cccc(CC(=O)OCC[N+]2(C)CCCC2)c1 | SRB | 10 µM | inhibition | 13.9% |
| O=C(NCc1cn(Cc2ccc(Cl)cc2)nn1)Nc1ccc(Cl)cc1 | CCK-8 | 50 µM, 72 h | viability | 67.6% |
| CCCCC(=O)Nc1ccc(-c2ccc3ncn(CCC)c(=O)c3c2)cc1 | CCK-8 | 72 h | IC50 | > 10000 nM |
| O=C(Nc1ccc(Cl)cc1)Nc1cccc(-c2cn(Cc3cccc(Cl)c3)nn2)c1 | CCK-8 | 50 µM, 72 h | viability | 166% |
| NCCC(=O)Nc1ccccc1/N=c1\cc(-c2ccc3nc(N)oc3c2)oc2ccc(O)cc12 | CCK-8 | 1 µM | inhibition | 13.9% |
| CCCCC(=O)Nc1ccc(-c2ccc3ncn(CC4CCC4)c(=O)c3c2)cn1 | CCK-8 | 72 h | IC50 | 320 nM |
| NCCCCC(=O)Nc1ccccc1/N=c1\cc(-c2ccc3c(c2)OCO3)oc2ccccc12 | CCK-8 | 1 µM | inhibition | 3.56% |
| COc1ccc(NC(=O)Nc2cccc(-c3cn(Cc4ccc(Cl)cc4)nn3)c2)cc1 | CCK-8 | 20 µM, 72 h | viability | 147% |
| COCCC(=O)Nc1ccccc1/N=c1\cc(-c2ccc3nc(N)oc3c2)oc2ccccc12 | CCK-8 | 1 µM | inhibition | -0.65% |
| CCCCn1cnc2ccc(-c3ccc(NC(=O)C4CCCCC4)nc3)cc2c1=O | CCK-8 | 72 h | IC50 | 1280 nM |
| O=C(Nc1ccccc1/N=c1\cc(-c2ccc3c(c2)OCCO3)oc2cc(F)ccc12)N1CCOCC1 | CCK-8 | 1 µM | inhibition | -4.17% |
| COc1ccc(NC(=O)NCc2cn(Cc3ccccc3C)nn2)cc1 | CCK-8 | 20 µM, 72 h | viability | 65.6% |

| Structure (SMILES) | test | setting | measurement | result |
| --- | --- | --- | --- | --- |
| CCOc1ccc(-c2cc(C(=O)O)c(-c3ccc(Cl)cc3)o2)cc1 | MTT | 48 h | EC50 | 75000 nM |
| COc1cccc2c1C(=O)c1c(O)c3c(c(O)c1C2=O)C[C@@](O)(C(=O)CO)C[C@@H]3O[C@H]1C[C@H](N)[C@H](O)[C@H](C)O1 | MTT | 72 h | IC50 | 520 nM |
| Nc1nc2ccc(-c3c/c(=N\c4ccccc4NC(=O)C4CCNC4)c4ccccc4o3)cc2o1 (stereo not drawn) | CCK-8 | 1 µM | inhibition | 22.7% |
| COc1ccc(NC(=O)Nc2ccc(-c3cn(Cc4ccc(Cl)cc4)nn3)cc2)cc1 | CCK-8 | 20 µM, 72 h | viability | 102% |
| Cc1c(Cl)c(=O)oc2cc(OCCCCSC#N)ccc12 | SRB | – | GI50 | 13000 nM |
| Cc1ccc(C(=O)Nc2ccc(-c3ccc4ncn(Cc5ccccc5)c(=O)c4c3)cn2)cc1 | CCK-8 | 72 h | IC50 | > 10000 nM |
| COc1ccc(NC(=O)Nc2cccc(-c3cn(Cc4ccc(C)cc4)nn3)c2)cc1 | CCK-8 | 50 µM, 72 h | viability | 190% |
| CCCCC(=O)Nc1ccc(-c2ccc3ncn(CCC)c(=O)c3c2)c(F)n1 | CCK-8 | 72 h | IC50 | > 10000 nM |
| CCCCCCCCCCCCCCCCCCOc1ccc(CC(=O)OCC[N+](C)(C)C)cc1 | SRB | 10 µM | inhibition | 5.41% |
| Nc1ccccc1/N=c1\cc(-c2ccc3c(c2)OCO3)oc2ccccc12 | CCK-8 | 1 µM | inhibition | 11.1% |
| Cc1cccc(NC(=O)Nc2ccc(-c3ccc4ncn(Cc5ccccc5)c(=O)c4c3)cn2)c1 | CCK-8 | 72 h | IC50 | > 10000 nM |
| O=C(NCc1cn(Cc2cccc(Cl)c2)nn1)Nc1ccc(Cl)cc1 | CCK-8 | 20 µM, 72 h | viability | 76.7% |
| COc1cccc(NC(=O)Nc2nc3cc(-c4ccc5ncn(CCC6CCCCC6)c(=O)c5c4)ccc3s2)c1 | MTT | 72 h | IC50 | 1270 nM |
| CCCCCCCCCCCCCCCCCCOc1cccc(CC(=O)OCCC[N+](C)(C)C)c1 | SRB | 10 µM | inhibition | 16.2% |
| O=C(Nc1ccc(-c2cn(Cc3ccc(Cl)cc3)nn2)cc1)Nc1ccccc1Br | CCK-8 | 20 µM, 72 h | viability | 102% |
| CCCCCCCCCCCCCCCCCCOc1ccc(CC(=O)OCCC[N+](C)(C)C)cc1 | SRB | 10 µM | inhibition | 21.9% |
| O=C(Nc1ccc(Cl)cc1)Nc1ccc(-c2cn(Cc3ccc(Cl)cc3)nn2)cc1 | CCK-8 | 50 µM, 72 h | viability | 79.6% |
| COc1ccc(NC(=O)Nc2cccc(-c3cn(Cc4ccccc4C)nn3)c2)cc1 | CCK-8 | 20 µM, 72 h | viability | 137% |
| CCCCCCCCCCCCCCCCCCOc1ccc(CC(=O)OCC[N+](CC)(CC)CC)cc1 | SRB | 10 µM | inhibition | 21.2% |
